Assay results taken from ChEMBL document CHEMBL1145792, “Structure-activity relationships for 4-nitrobenzyl carbamates of 5-aminobenz[e]indoline minor groove alkylating agents as prodrugs for GDEPT in conjunction with E. coli nitroreductase” (J Med Chem, 2003).

Assays:
[1] = Partition coefficient (logP); format: physicochemical; conditions: octanol/water
Method in brief: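 logP was calculated with prediction software, not measured.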

WiDr [2] = assay: Cytotoxicity in non-NTR-expressing human colon carcinoma cell line (WiDr).; format: functional, cell-based
Ovarian cancer cell line [3] = assay: Ratio of cytotoxicity in a non-NTR-expressing SKOV compared to that in NTR-expressing SKOV.; format: functional, Homo sapiens
Method in brief: (§1)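 Parental and stably NTR-transfected partner lines (V79puro/V79-NTRpuro, EMT6/EMT6-NTRpuro, WiDr/WiDr-NTRneo, SKOV3/SKOV-NTRneo) tested in parallel. Aerobic sulforhodamine B growth inhibition after an 18 h exposure, read 4–5 days later. Ratio is the NTR-ve IC50 over the NTR+ve IC50, calculated within each experiment.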

Ovarian cancer cell line [4] = assay: Cytotoxicity in non-NTR-expressing human ovarian carcinoma cell line (SKOV).; format: functional, cell-based
V79 [5] = assay: Cytotoxicity in non-NTR-expressing Chinese hamster fibroblast (V79).; format: functional, cell-based; conditions: Cricetulus griseus
WiDr [6] = assay: Ratio of cytotoxicity in a non-NTR-expressing WiDr compared to that in NTR-expressing WiDr.; format: functional, Homo sapiens; method in brief: as §1
[7] = test system: Mammary carcinoma cell line; assay: Cytotoxicity in non-NTR-expressing mouse mammary carcinoma cell line (EMT6).; format: functional, cell-based
V79 [8] = assay: Ratio of cytotoxicity activity in a non-NTR-expressing V79 compared to that in NTR-expressing V79.; format: functional; method in brief: as §1
[9] = test system: Mammary carcinoma cell line; assay: Ratio of cytotoxicity in non-NTR-expressing EMT6 compared to that in NTR-expressing EMT6.; format: functional, Mus musculus; method in brief: as §1
[10] = LogD value was determined; format: physicochemical; conditions: octanol/water

logP ([1]; read-out: logP) | logD [10] | Structure (SMILES) | IC50 (WiDr [2]) | Ratio (Ovarian cancer cell line [3]) | IC50 (Ovarian cancer cell line [4]) | IC50 (V79 [5]) | Ratio (WiDr [6]) | IC50 [7] | Ratio (V79 [8]) | Ratio [9] | logP [1]
4.9 |  | COc1cc2cc(C(=O)N3CC(CCl)c4c3cc(NC(=O)OC(C)c3ccc([N+](=O)[O-])cc3)c3ccccc43)[nH]c2c(OC)c1OC (stereo not drawn) | 154 nM | 5.65 | 158 nM | 62 nM | 6.6 | 79 nM | 1.67 | 11 | 
4.47 |  | COCCOc1cc([N+](=O)[O-])ccc1COC(=O)Nc1cc2c(c3ccccc13)C(CCl)CN2C(=O)c1cc2cc(OC)c(OC)c(OC)c2[nH]1 (stereo not drawn) | 110 nM | 67 | 106 nM | 31 nM | 45 | 33 nM | 17 | 78 | 
4.77 |  | COc1cc([N+](=O)[O-])ccc1COC(=O)Nc1cc2c(c3ccccc13)C(CCl)CN2C(=O)c1cc2cc(OC)c(OC)c(OC)c2[nH]1 (stereo not drawn) | 141 nM | 17 | 59 nM | 39 nM | 47 | 174 nM | 6 | 108 | 
3.79 |  | COc1cc2cc(C(=O)N3CC(CCl)c4c3cc(NC(=O)OCc3ccc([N+](=O)[O-])cc3OCCO)c3ccccc43)[nH]c2c(OC)c1OC (stereo not drawn) | 295 nM | 84 | 224 nM | 63 nM | 148 | 107 nM | 11 | 104 | 
 |  | NC(=O)c1cc(N2CC2)c([N+](=O)[O-])cc1[N+](=O)[O-] [TRETAZICAR] |  | 317 | 174000 nM |  | 51.2 | 710000 nM | 2090 | 930 | 1.28
4.94 | 3.24 | CN(C)CCOc1ccc2[nH]c(C(=O)N3CC(CCl)c4c3cc(NC(=O)OCc3ccc([N+](=O)[O-])cc3)c3ccccc43)cc2c1 (stereo not drawn) | 403 nM | 41 | 770 nM | 157 nM | 20 | 208 nM | 4.3 | 31 | 
4.95 | 2.74 | COc1cc2cc(C(=O)N3CC(CCl)c4c3cc(NC(=O)OCc3ccc([N+](=O)[O-])cc3OCCCN(C)C)c3ccccc43)[nH]c2c(OC)c1OC (stereo not drawn) | 269 nM | 3.6 | 189 nM | 45 nM | 3.8 | 74 nM | 1.45 | 3.4 | 
4.55 | 4.06 | COc1cc2cc(C(=O)N3CC(CCl)c4c3cc(NC(=O)OCc3ccc([N+](=O)[O-])cc3OCCCN3CCOCC3)c3ccccc43)[nH]c2c(OC)c1OC (stereo not drawn) | 98 nM | 6.5 | 88 nM | 20 nM | 9 | 24 nM | 2.6 | 6 | 
3.38 |  | COc1cc2cc(C(=O)N3CC(CCl)c4c3cc(NC(=O)OCc3ccc([N+](=O)[O-])cc3OCC(O)CO)c3ccccc43)[nH]c2c(OC)c1OC (stereo not drawn) | 129 nM | 40 | 114 nM | 42 nM | 25 | 44 nM | 1.75 | 13 | 
6.09 |  | COc1cc([N+](=O)[O-])ccc1COC(=O)Nc1ccc(COC(=O)Nc2cc3c(c4ccccc24)C(CCl)CN3C(=O)c2cc3cc(OC)c(OC)c(OC)c3[nH]2)cc1 (stereo not drawn) | 295 nM | 0.7 | 223 nM | 54 nM | 1.8 | 63 nM | 1.03 | 1.8 | 
4.57 |  | COc1cc2cc(C(=O)N3CC(CCl)c4c3cc(NC(=O)OCc3ccc([N+](=O)[O-])cc3OCCCO)c3ccccc43)[nH]c2c(OC)c1OC (stereo not drawn) | 191 nM | 58 | 145 nM | 48 nM | 91 | 47 nM | 11 | 91 | 
3.98 |  | COc1cc2cc(C(=O)N3CC(CCl)c4c3cc(N(C)C(=O)OCc3ccc([N+](=O)[O-])cc3)c3ccccc43)[nH]c2c(OC)c1OC (stereo not drawn) | 101 nM | 10 | 152 nM | 48 nM | 15 | 48 nM | 8.4 | 27 | 

Structure (SMILES) | logP ([1]; read-out: logP) | logD [10] | IC50 (WiDr [2]) | Ratio (Ovarian cancer cell line [3]) | IC50 (Ovarian cancer cell line [4]) | IC50 (V79 [5]) | Ratio (WiDr [6]) | IC50 [7] | Ratio (V79 [8]) | Ratio [9] | logP [1]
CNc1cc2c(c3ccccc13)C(CCl)CN2C(=O)c1cc2cc(OC)c(OC)c(OC)c2[nH]1 (stereo not drawn) | 2.87 |  | 0.2 nM | 0.7 | 0.2 nM | 0.08 nM | 1.1 | 0.11 nM | 1.2 | 0.74 | 
COc1cc2cc(C(=O)N3CC(CCl)c4c3cc(N)c3ccccc43)[nH]c2c(OC)c1OC (stereo not drawn) | 1.87 |  | 1.6 nM | 0.6 | 1.1 nM | 0.33 nM | 0.9 | 0.37 nM | 0.9 | 2 | 
COc1cc2cc(C(=O)N3CC(CCl)c4c3cc(NC(=O)OCc3ccc([N+](=O)[O-])cc3)c3ccccc43)[nH]c2c(OC)c1OC (stereo not drawn) | 4.55 |  | 391 nM | 12 | 62 nM | 89 nM | 33 | 193 nM | 10 | 112 | 
NC(=O)c1cc(N(CCBr)CCBr)c([N+](=O)[O-])cc1[N+](=O)[O-] | 2.68 |  |  | 211 | 58000 nM |  | 174 | 54000 nM | 302 | 1380 | 
CN(C)CCOc1ccc2[nH]c(C(=O)N3CC(CCl)c4c3cc(N)c3ccccc43)cc2c1 (stereo not drawn) | 2.26 | 0.53 | 6 nM | 1.6 | 13 nM | 2.6 nM | 1.9 | 1.9 nM | 1.2 | 0.6 | 
